ChEMBL document CHEMBL4513216, “Probing the Open Global Health Chemical Diversity Library for Multistage-Active Starting Points for Next-Generation Antimalarials” (ACS Infect Dis, 2020)

Assay: Toxicity liver stage against HepG2, at 10uM
Type: cell-based
Parameters: test concentration 10 uM, cell line HepG2-A16-CD81EGFP
Settings: human, HepG2-A16-CD81EGFP cells; read-out: INHIBITION
Outline: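 Uninfected HepG2-A16-CD81EGFP cells, 3 × 10^3 per well, 1536-well, plated on prespotted compound at 10 μM final, parasite-free screening media added to match infected plates; puromycin 10 μM positive, DMSO 0.5% negative; run in parallel with 48 h PbLuc assay at 37 °C, 5% CO2; viability by CellTiter-Glo luminescence, normalized to controls.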

Structure (SMILES)	cytotoxicity at 10 µM
O=C(NCc1ccccc1)C1CN(c2ccccn2)CCO1 (stereo unspecified)	-2.44%
Cn1cc(CN2CCCC3(CCN(c4cccnc4)C3=O)C2)cn1 (stereo unspecified)	-74.9%
Cc1c(Br)cc2c(c1C)OCC(N(C)C)C2=O (stereo unspecified)	-13.1%
COCC(=O)NC(CC(C)C)c1nc2cccnc2n1C (stereo unspecified)	15.2%
Cc1ccc(N2CCN(c3ccccc3C)CC2C)nn1 (stereo unspecified)	13.2%
O=C(NCCCN1CCC(OC2CCCCC2)CC1)C1CCCC1	2.24%
Cc1nc(C)c(C(=O)N2C[C@@H](C(=O)O)[C@H](C3CC3)C2)s1	7.53%
c1cnc(N2CCOCC3(CN(Cc4ccsc4)CCO3)C2)nc1 (stereo unspecified)	5.83%
COCCOc1ccc(S(=O)(=O)Nc2cccnc2O)cc1C	4.68%
O=S(=O)(NCC1COCc2c(-c3ccncc3)nnn2C1)C1CC1 (stereo unspecified)	-80.9%
NC1CCCN(Cc2cccc(C(F)(F)F)c2)C1=O (stereo unspecified)	5.85%
CC(C)(CNC(=O)C1(c2ccccc2)CCOCC1)C(=O)O	1.25%
COCCC(=O)NCCc1nc(N(C)C)ncc1-c1ccncc1	1.68%
COc1ccc(-c2nc3c([nH]2)CCNC3C(=O)O)c2ccccc12 (stereo unspecified)	8.63%
COc1ccc(OC)c(CN2CCC(c3cc(O)nc(C)n3)C2)c1 (stereo unspecified)	-15%
Cc1sc(-c2ccco2)nc1C(=O)NCC1CCOC1 (stereo unspecified)	-6.71%
CCOC(=O)NCC(=O)Nc1nc2ccccc2n1C(C)(C)C	-4.62%
CN(C[C@H]1CN2CC[C@H]1C[C@@H]2CNC(=O)c1ccco1)c1ccccc1	-0.947%
CC1CCC(NC(=O)CNC2(c3cccc(Br)c3)CCOCC2)CC1 (stereo unspecified)	2.94%
Cc1ccc(N2CC3(CCN(C(=O)c4ccoc4)C3)C2)nn1	-11.6%
Cc1csc(CNC(=O)NCC(O)c2ccccc2)n1 (stereo unspecified)	2.26%
O=S(=O)(c1ccc(F)cc1)N1CC[C@H]2[C@H]1CCN2c1ncccn1	-2.85%
O=C1CC[C@H]2CN(c3ncc(F)cn3)CC[C@H]2N1CCc1ccccc1	9.61%

Structure (SMILES)	cytotoxicity at 10 µM
N#Cc1c(C2CC2)cc(-c2ccc(O)cc2)nc1N	-4.72%
COc1ccc(NC(=O)Cn2nc(C)c(C)cc2=O)cc1	4.2%
O=C(Cc1ccccn1)N1CCC2(CC1)[C@H](O)C[C@@H]2O	-2.34%
CC1(C(=O)NCc2ccsc2)CCOCC1	5.73%
Cc1cccc(CN2CCO[C@@H]3CC(COc4ccccn4)C[C@H]32)n1 (stereo partly specified)	-3.31%
CC(NC(=O)N1CCN(c2cccs2)CC1)c1ccc(C#N)cc1 (stereo unspecified)	11.4%
Cc1n[nH]c2c1C(c1ccc(Br)cc1)SCC(=O)N2 (stereo unspecified)	6.5%
Cc1ccc(OCCCC(=O)Nc2nonc2C)cc1C	7.03%
Cc1nn(C)c(Cl)c1CNCc1cccnc1N1CCCCC1	-145%
CN(CC(=O)NCCC#N)C(c1ccccc1)c1ccccc1	6.51%
CCC1CN(C(=O)c2ccc(=O)[nH]c2)CCC(=O)N1Cc1ccccc1 (stereo unspecified)	-17.6%
NC(=O)CN1CCCC(Cc2ccc(N3CCOCC3)nn2)C1 (stereo unspecified)	8.21%
CN(Cc1cccc(C(N)=O)c1)c1ncc(C(N)=O)cc1Cl	-3.73%
CCn1nc(C)c(CN(CCCOC)Cc2ccccn2)c1C	5.23%
CN(C)Cc1n[nH]c2c1CCN(Cc1cccs1)C2	1.63%
Cc1nc(CCCNC(=O)C2CC(=O)N(C(C)(C)C)C2)sc1C (stereo unspecified)	-6.86%
CCN(C)c1ncnc2c1CCN(Cc1ccoc1)CC2	-0.439%
CCn1cnnc1C1CCN(C(=O)c2c(C)oc(C)c2C)CC1	5.89%
Cc1cccc2c1nc(CCO)n2-c1ccc(NS(C)(=O)=O)nc1	2.34%
Cc1ccc(Cl)cc1C(=O)N1CCC2(CC1)c1ccccc1[C@@H](N)[C@@H]2O	-13.8%
O=C(c1cscn1)N1CCc2ncc(CN3CCCC3)n2CC1	-111%
Cc1ccsc1C(=O)N1CCC(Nc2cccnc2)CC1	-136%
CSCC(C)(O)CNS(=O)(=O)c1cccc(Cl)c1 (stereo unspecified)	-0.396%

Structure (SMILES)	cytotoxicity at 10 µM
CCCc1nccn1-c1cccc(C(C)O)c1 (stereo unspecified)	5.82%
CCCN(C(=O)CS(=O)(=O)c1ccccc1)c1cccc(C)c1	2.08%
COc1cc(C(=O)Nc2nc(C)no2)cc(Cl)c1OC	-4.29%
CC(c1nc(C2CC2)no1)N1CCN(Cc2ccccc2F)CC1 (stereo unspecified)	1.03%
CCC(C)N(Cc1cccnc1)Cc1ccc2c(c1)OCCO2 (stereo unspecified)	-2.83%
Cc1ccc(C2CSCCN2CCS(C)(=O)=O)cc1 (stereo unspecified)	-8.3%
CC(C)(CN1CCC2(CCCNC2)C1)N1CCOCC1 (stereo unspecified)	-141%
CCOCC1CN(Cc2cccnc2OC)Cc2cnn(C)c21 (stereo unspecified)	-1.6%
O=C(C1=CCCC1)N1CCC[C@]2(C[C@@H](OCc3ccncc3)CO2)C1	-6.5%
CCOC(=O)c1c(NC(=O)CN2CCN(C(C)=O)CC2)sc2c1CCC2	-5.33%
NC(=O)CN1CCCN(C(=O)c2ccn(-c3cccc(F)c3)n2)CC1	14.3%
Cc1cc(NCCS(C)(=O)=O)nc2cc3c(cc12)CCC3	8.05%
CCC(CC)NC(=O)c1nc2n(n1)-c1ccccc1S(=O)(=O)N2	8.3%
Cc1ccc(-c2cc(N)c(=O)n(CC(=O)NC3CCCCC3)n2)s1	2.98%
O=C1O[C@@H]2CN(Cc3ccncc3)C[C@@H]2N1CCCN1CCOCC1	-6.13%
Cc1nc(C)n(CC2CCCN2CCCc2ccccc2)n1 (stereo unspecified)	-14.1%
CC(=O)c1cc(C(=O)NC2(c3ccc(Br)cc3)CC2)n(C)c1	5.78%
CN(C)[C@H]1COC[C@@H]2CN(Cc3ccc4c(c3)OCO4)C[C@@H]21	4.2%
CC(COc1ccc(F)cc1F)NC(=O)NCCN1CCOCC1 (stereo unspecified)	-10.9%
CS(=O)(=O)NCc1nnc2n1CCN(Cc1nccs1)C2	-75.7%
CN(C)c1ncccc1NC(=O)COCC1CC1	-4.69%
O=C(NCc1ccccc1)C1=NOC2(CCNC2)C1 (stereo unspecified)	0.213%
O=S1(=O)NCC2(CCCN(Cc3ccccn3)C2)Oc2ncccc21 (stereo unspecified)	2.22%

Structure (SMILES)	cytotoxicity at 10 µM
CN(Cc1n[nH]c2c1CCCC2)c1nc(C2CC2)nc2c1CCNCC2	-10.3%
CCOCCOC(C)C(=O)Nc1nccn1Cc1ccccc1 (stereo unspecified)	3.94%
Cn1cccc1C(=O)NCc1cnc2n1CCN(C(N)=O)CC2	0.312%
Cc1nn(C)c2nc(NCCCN3CCCC(CO)C3)sc12 (stereo unspecified)	-14.2%
CS(=O)(=O)N1CCC2(CN(C(=O)c3cccnc3)C2)C1	-13%
O=C1NC(c2ccccc2)=N[C@@]12CC[C@@H]1CN(CC3CC3)C[C@@H]12	9.79%
COc1ccccc1N1CCN(C(=O)Cn2nc(C)c(Cl)c2C)CC1	0.808%
Cc1cccc(-c2ncc(CNC(C)Cc3ccncc3)cn2)c1 (stereo unspecified)	-8.18%
CN(C)C(=O)N1CCN(Cc2cnn(C)c2)CC2(CNC(=O)C2)C1 (stereo unspecified)	1.21%
Fc1ccc(CCC2CCCN(Cc3c[nH]cn3)C2)c(F)c1 (stereo unspecified)	-6.51%
CC(C)c1noc(CN2CCC(c3ccnn3CCO)CC2)n1	-18.6%
CNS(=O)(=O)c1ccc(CN(C)Cc2nc3ccc(F)cc3[nH]2)cc1	17.2%
Cc1cc(C(=O)N2CCN(C(=O)Cc3ccccn3)CC2)c(C)s1	6.18%
CN(CCNC(=O)Nc1ccncc1)C1CCCCC1	-0.39%
O=C(Nc1cnc(Oc2ccccc2F)nc1)C1CC1	0.0701%
CCOC(=O)N(C)C1CCN(Cc2csc(C)n2)CC1	-3.37%
CC(CNC(=O)NCc1ccco1)N1CCc2sccc2C1 (stereo unspecified)	-11.5%
CN(C1CCCCC1)S(=O)(=O)NC1CCN(c2ncccn2)CC1	6.99%
Cc1cnn(C2CN(CCOc3ccc(C#N)cc3)C2)c1	1.77%
O=c1[nH]c2cn(-c3ccc(Br)cc3)c(=O)n2[nH]1	-5.51%
CC(C)C(O)CNC(=O)Nc1ccc(F)c(Cl)c1 (stereo unspecified)	5.6%
CN(C)c1cc(C(=O)N2CCN(c3nccs3)CC2)ccn1	-10.8%
CCOCC1CN(C(=O)c2cnoc2C)Cc2cn(C)nc21 (stereo unspecified)	12.9%

Structure (SMILES)	cytotoxicity at 10 µM
CN(C)CCN(C)C[C@@H]1CN(C(=O)NC2CCCC2)C[C@@H]1CO	1.35%
CC(NC1(CNC(=O)CC(C)(C)C)CCOCC1)c1ccccc1 (stereo unspecified)	8.57%
CNC(=O)CN1CCCC12CCN(C(=O)c1ccsc1)CC2	4.87%
O=C(O)c1cc(NS(=O)(=O)c2ccc(Br)s2)c(F)cc1F	-7.1%
COCCN1CCN(C(=O)c2ccc(COC)o2)[C@H]2CS(=O)(=O)C[C@H]21	-6.15%
O=C(c1cnccn1)N1CC[C@H]2[C@H]1CCN2S(=O)(=O)C1CC1	-168%
CN(C)C(=O)CN1CCC2(CC1)CC(=O)c1ccc3ccccc3c1O2	6.17%
Cc1nc(CN2CCO[C@@H]3CN(Cc4ccccn4)CC[C@@H]3C2)cs1	7.02%
CCC[C@@H]1CN(c2ncnc3sccc23)C[C@H]1NS(C)(=O)=O	-1.25%
CCOCC1CCN(C(=O)C(c2cccc(F)c2)N(C)C)CC1 (stereo unspecified)	-4.57%
CN(C)Cc1nn(C)c2c1CN(C(=O)Nc1cccc(F)c1)C2	4.23%
CCOCCn1nnc(C2(NC(=O)c3ccccc3)CCCC2)n1	21.9%
Cc1nn(C)c(C)c1C1CCCN1C(=O)c1ccc(N(C)C)nn1 (stereo unspecified)	-10.6%
CCc1nc(CN(C)C2CCN(CCc3cccs3)C2)no1 (stereo unspecified)	-8.7%
c1csc(-c2noc(CC3CCCO3)n2)c1 (stereo unspecified)	-3.37%
CCCc1nnsc1C(=O)NCC1CCN(S(C)(=O)=O)CC1	-19.7%
COc1ccccc1NCC(=O)NCc1ccc(-c2ccn[nH]2)cc1	-1.99%
CN(Cc1ccccc1F)C(=O)c1ccoc1	11.3%
COc1ccc2c(c1)nc1n2[C@@H](CNCc2ccccc2)COC1	-0.201%
